Measured values reported in ChEMBL document CHEMBL4038284, “Synthesis of novel quinoline-based 4,5-dihydro-1H-pyrazoles as potential anticancer, antifungal, antibacterial and antiprotozoal agents” (Eur J Med Chem, 2017).

How the values were obtained:
Assay type in all cases: functional
[1] = system: IGROV-1; assay: Growth inhibition of human IGROV1 cells incubated for 48 hrs by sulforhodamine B assay; conditions: IGROV-1, 48 h
Outline: (§1)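 NCI 60-line screen. Cells in RPMI-1640 with 5% FBS and 2 mM L-glutamine, preincubated 24 h, then time-zero plates TCA-fixed. Compounds from DMSO stocks given at five final concentrations (100, 10, 1.0, 0.1, 0.01 µM) for 48 h at 37 °C, 5% CO2. Cells fixed with 10% TCA, SRB-stained, read at 515 nm. GI50 is the concentration giving 50% lower net protein increase versus control.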

[2] = system: SNB-75; assay: Growth inhibition of human SNB75 cells incubated for 48 hrs by sulforhodamine B assay; conditions: SNB-75, 48 h; outline: as §1
[3] = system: HCC 2998; assay: Growth inhibition of human HCC2998 cells incubated for 48 hrs by sulforhodamine B assay; conditions: HCC 2998, 48 h; outline: as §1
[4] = system: MDA-MB-435; assay: Growth inhibition of human MDA-MB-435 cells incubated for 48 hrs by sulforhodamine B assay; conditions: MDA-MB-435, 48 h
Outline: (§2)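 Five-dose NCI SRB assay at 100, 10, 1.0, 0.1 and 0.01 μM for 48 h at 37 °C, 5% CO2. Medium was RPMI-1640 with 5% FBS and 2 mM glutamine. Time-zero plates were TCA-fixed at compound addition, A515 read after SRB staining. GI50 was solved from [(Ti−Tz)/(C−Tz)]×100 = 50. Values beyond the tested range are given as > or <.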

[5] = system: SF-295; assay: Growth inhibition of human SF295 cells incubated for 48 hrs by sulforhodamine B assay; conditions: SF-295, 48 h; outline: as §2
[6] = system: SW-620; assay: Growth inhibition of human SW620 cells incubated for 48 hrs by sulforhodamine B assay; conditions: SW-620, 48 h
Outline: (§3)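 NCI-60 panel cells grown in RPMI-1640 with 5% FBS and 2 mM L-glutamine, preincubated 24 h at 37 °C/5% CO2. Time-zero plates were TCA-fixed at compound addition. DMSO stocks were diluted in medium and tested at five final concentrations (100, 10, 1.0, 0.1, 0.01 µM) for 48 h. Cells were TCA-fixed, stained with SRB and read at 515 nm. GI50 = 50% lower net protein increase versus control.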

[7] = system: A498; assay: Growth inhibition of human A498 cells incubated for 48 hrs by sulforhodamine B assay; conditions: A498, 48 h; outline: as §1
[8] = system: 786-0; assay: Growth inhibition of human 786-0 cells incubated for 48 hrs by sulforhodamine B assay; conditions: 786-0, 48 h
Outline: (§4)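 NCI five-dose SRB assay (100, 10, 1.0, 0.1, 0.01 µM) with 48 h exposure in RPMI-1640 with 5% FBS and 2 mM L-glutamine. Cells fixed with TCA and stained with SRB, read at 515 nm. GI50 is the concentration where [(Ti−Tz)/(C−Tz)]×100 = 50.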

[9] = system: KM12; assay: Growth inhibition of human KM12 cells incubated for 48 hrs by sulforhodamine B assay; conditions: KM12, 48 h; outline: as §2
[10] = system: EKVX; assay: Growth inhibition of human EKVX cells incubated for 48 hrs by sulforhodamine B assay; outline: as §4
[11] = system: COLO 205; assay: Growth inhibition of human COLO205 cells incubated for 48 hrs by sulforhodamine B assay; conditions: COLO 205, 48 h; outline: as §4
[12] = system: SK-OV-3; assay: Growth inhibition of human SKOV3 cells incubated for 48 hrs by sulforhodamine B assay; conditions: SK-OV-3, 48 h; outline: as §1
[13] = system: BT-549; assay: Growth inhibition of human BT549 cells incubated for 48 hrs by sulforhodamine B assay; conditions: BT-549, 48 h; outline: as §4
[14] = system: Hs-578T; assay: Growth inhibition of human Hs578T cells incubated for 48 hrs by sulforhodamine B assay; outline: as §2
[15] = system: SNB-19; assay: Growth inhibition of human SNB19 cells incubated for 48 hrs by sulforhodamine B assay; conditions: SNB-19, 48 h; outline: as §3
[16] = system: MOLT-4; assay: Growth inhibition of human MOLT4 cells incubated for 48 hrs by sulforhodamine B assay; conditions: MOLT-4, 48 h; outline: as §1
[17] = system: NCI-H322M; assay: Growth inhibition of human NCI-H322M cells incubated for 48 hrs by sulforhodamine B assay; outline: as §2
[18] = system: HCT-15; assay: Growth inhibition of human HCT15 cells incubated for 48 hrs by sulforhodamine B assay; conditions: HCT-15, 48 h; outline: as §1
[19] = system: M14; assay: Growth inhibition of human M14 cells incubated for 48 hrs by sulforhodamine B assay; conditions: M14, 48 h; outline: as §2
[20] = system: SR; assay: Growth inhibition of human SR cells incubated for 48 hrs by sulforhodamine B assay; outline: as §1
[21] = system: NCI/ADR-RES; assay: Growth inhibition of human NCI/ADR-RES cells incubated for 48 hrs by sulforhodamine B assay; outline: as §1
[22] = system: OVCAR-8; assay: Growth inhibition of human OVCAR8 cells incubated for 48 hrs by sulforhodamine B assay; conditions: OVCAR-8, 48 h; outline: as §2
[23] = system: UO-31; assay: Growth inhibition of human UO31 cells incubated for 48 hrs by sulforhodamine B assay; conditions: UO-31, 48 h; outline: as §3
[24] = system: MDA-MB-231; assay: Growth inhibition of human MDA-MB-231 cells incubated for 48 hrs by sulforhodamine B assay; conditions: MDA-MB-231, 48 h; outline: as §2
[25] = system: OVCAR-3; assay: Growth inhibition of human OVCAR3 cells incubated for 48 hrs by sulforhodamine B assay; conditions: OVCAR-3, 48 h; outline: as §2
[26] = system: K562; assay: Growth inhibition of human K562 cells incubated for 48 hrs by sulforhodamine B assay; conditions: K562, 48 h; outline: as §1
[27] = system: NCI-H226; assay: Growth inhibition of human NCI-H226 cells incubated for 48 hrs by sulforhodamine B assay; conditions: NCI-H226, 48 h; outline: as §1
[28] = system: SK-MEL-5; assay: Growth inhibition of human SK-MEL-5 cells incubated for 48 hrs by sulforhodamine B assay; conditions: SK-MEL-5, 48 h; outline: as §1
[29] = system: MDA-MB-468; assay: Growth inhibition of human MDA-MB-468 cells incubated for 48 hrs by sulforhodamine B assay; conditions: MDA-MB-468, 48 h; outline: as §2
[30] = system: DU-145; assay: Growth inhibition of human DU145 cells incubated for 48 hrs by sulforhodamine B assay; conditions: DU-145, 48 h; outline: as §4
[31] = system: A549; assay: Growth inhibition of human A549/ATCC cells incubated for 48 hrs by sulforhodamine B assay; conditions: A549, 48 h; outline: as §1
[32] = read-out: LC50 (the source's name)

COc1cc(C(=O)/C=C/c2cccc(Nc3ccnc4cc(Cl)ccc34)c2)cc(OC)c1OC
GI50 [1]: 1320 nM
CC50 [1, 32]: > 100 µM
GI50 [2]: 1310 nM
CC50 [2, 32]: > 100 µM
GI50 [3]: 1720 nM
CC50 [3, 32]: 5.99 µM
GI50 [4]: 470 nM
GI50 [5]: 1420 nM
CC50 [5, 32]: 6.47 µM
GI50 [6]: 450 nM
CC50 [6, 32]: > 100 µM
GI50 [7]: 1540 nM
CC50 [7, 32]: > 100 µM
GI50 [8]: 560 nM
LC50 [8]: 4.89 µM
GI50 [9]: 440 nM
GI50 [10]: 1620 nM
GI50 [11]: 1340 nM
CC50 [11, 32]: > 100 µM
GI50 [12]: 1940 nM
CC50 [12, 32]: 2610 nM
GI50 [13]: 1230 nM
CC50 [13, 32]: 6.59 µM
GI50 [14]: 2490 nM
CC50 [14, 32]: > 100 µM
GI50 [15]: 1180 nM
CC50 [15, 32]: 5.08 µM
GI50 [16]: 1790 nM
CC50 [16, 32]: > 100 µM
GI50 [17]: 1520 nM
CC50 [17, 32]: 7.08 µM
GI50 [18]: 520 nM
GI50 [19]: 1410 nM
GI50 [20]: 320 nM
CC50 [20, 32]: > 100 µM
GI50 [21]: 410 nM
CC50 [21, 32]: > 100 µM
GI50 [22]: 520 nM
LC50 (concentration causing 50% net cell kill) [22]: 7.07 µM
GI50 [23]: 570 nM
CC50 [23, 32]: 4.42 µM
GI50 [24]: 1810 nM
GI50 [25]: 390 nM
CC50 [25, 32]: 3.85 µM
GI50 [26]: 400 nM
CC50 [26, 32]: > 100 µM
GI50 [27]: 1270 nM
CC50 [27, 32]: 6.85 µM
GI50 [28]: 1380 nM
CC50 [28, 32]: 5.18 µM
GI50 [29]: 1130 nM
GI50 [30]: 1460 nM
GI50 [31]: 1480 nM
LC50 (concentration giving 50% net cell kill) [31]: 11.5 µM
